# Only some compounds are listed: those with a hit (about 1.8% of all), similar ones and a draw of the others.
# Tn6 DDE FP – DD(E)-Tn6 binding inhibition, primary FP screen; inhibition, % at 8.3 µM; Fibrin DD(E) TRITC-Tn6 fluorescence polarization displacement; 370,000 compounds, 0.21% hits; AID 720509; P02675;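 active = inhibition above a per-campaign cutoff: mean of compounds within control limits plus 3 SD, cut at about 15% in these data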;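 also: 0% = median of all compound wells on the plate and 100% = blocking peptide control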
# CAL PDZ FP-1 – blocks peptide binding to human CAL PDZ domain | Q9HD26 | purified CAL PDZ, TMR-peptide fluorescence polarization, 1 h | inhibition, % at 20 µM | 330,000 compounds, 0.02% hits | AID 504414;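 active = highest replicate inhibition of at least 40%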;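 also: plate controls were DMSO neutral control wells for no effect and unlabeled competitor peptide control wells for full effect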
#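 Test system: tagged CAL PDZ domain / Buffer or medium: sodium phosphate/NaCl buffer pH 7.4 with TCEP, IgG, Thesit / Reagent: TMR-labelled reporter peptide T*-PRC34 bound in PDZ groove / Compound dosing: single point, 20 µM / Schedule: 1 h incubation at room temperature before polarization reading / Technique: fluorescence polarization (mP) / Benchmarks: unlabelled peptide, DMSO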
# ARNT-TACC3 inh – disrupts binding between human ARNT and TACC3. Q9Y6A5. AlphaScreen His-ARNT PAS-B/GST-TACC3 binding, luminescence; TACC3 fragment carries E629A point mutation. inhibition, % at 9.99 µM. 390,000 compounds, 0.66% hits. AID 623870;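 active = mean inhibition of replicates at least 50% and at least half of replicates each reaching 50%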;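 also: 0% = complete ARNT plus TACC3 wells and 100% = ARNT alone without TACC3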
# CAL PDZ FP-2 – blocks peptide binding to the human CAL PDZ domain; inhibition, % at 24.9 µM; purified CAL PDZ, TMR-peptide fluorescence polarization, 1 h; 300,000 compounds, 0.92% hits; AID 602252;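 active = mean inhibition of at least 30% with at least half of replicates also reaching 30%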;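 also: 0% = DMSO neutral control and 100% = excess unlabeled competitor peptide PRC23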
# GRK2 aptamer HTS – inhibitors of human GRK2 displacing RNA aptamer | 330,000 compounds, 0.59% hits | P25098 | bead flow cytometry, FAM-aptamer displacement from GRK2 | inhibition of aptamer binding, % at 10 µM | AID 488847;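 active = inhibition of aptamer binding above 40%, roughly 3 SD of noise, on plates passing a quality check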;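 also: median bead fluorescence of bound FAM aptamer so fluorescent compounds give negative values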
# Target sequence (P25098 whole entry, looked up): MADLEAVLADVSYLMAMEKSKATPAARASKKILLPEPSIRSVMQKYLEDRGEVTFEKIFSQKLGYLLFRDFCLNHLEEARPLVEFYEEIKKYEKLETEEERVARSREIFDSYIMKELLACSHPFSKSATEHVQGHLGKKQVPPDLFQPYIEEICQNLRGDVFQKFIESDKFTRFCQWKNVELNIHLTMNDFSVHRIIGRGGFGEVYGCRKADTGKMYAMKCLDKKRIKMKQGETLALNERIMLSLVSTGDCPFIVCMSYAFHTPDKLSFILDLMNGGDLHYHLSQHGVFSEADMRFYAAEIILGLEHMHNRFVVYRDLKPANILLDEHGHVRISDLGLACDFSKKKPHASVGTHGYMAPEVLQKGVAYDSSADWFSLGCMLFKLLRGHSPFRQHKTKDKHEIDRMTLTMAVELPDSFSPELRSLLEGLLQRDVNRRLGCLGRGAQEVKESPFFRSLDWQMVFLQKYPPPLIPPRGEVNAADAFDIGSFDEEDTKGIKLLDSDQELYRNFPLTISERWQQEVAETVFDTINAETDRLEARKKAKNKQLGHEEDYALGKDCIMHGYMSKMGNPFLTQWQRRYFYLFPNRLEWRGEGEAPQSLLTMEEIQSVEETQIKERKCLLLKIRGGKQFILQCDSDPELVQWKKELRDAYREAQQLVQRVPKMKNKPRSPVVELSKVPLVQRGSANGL
# Tn7 DDE FP – inhibitors of Tn7 peptide binding to human fibrin DD(E). P02675. FP displacement of FITC-Tn7 peptide from fibrin DD(E); 0% = median of compound wells per plate. inhibition, % at 8.3 µM. 370,000 compounds, 0.13% hits;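 active = inhibition above the mean of compounds falling within the control limits plus 3 SD of them, cut at about 14% in these data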;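 also: 0% = plate median of compound wells and 100% = 10 µM Aha-Tn7 peptide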
#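 System: human fibrin DD(E); quantity: Fibrin-DD(E) at 2 µM final; also added: fluorescent Tn7 probe at 0.1 µM; compound dosing: single nominal test concentration of 8.3 µM per compound; schedule: 10 min preincubation, 3 h with tracer, room temperature; detection: fluorescence polarization of the labelled Tn7 tracer; repeats: one replicate per compound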
# GRK2 CP1 – human GRK2 inhibition confirmation, cherry pick 1 | shares compounds with GRK2 aptamer HTS | bead-bound GRK2, FAM-aptamer displacement, flow cytometry | aptamer displacement, % at 10 µM | 2,000 compounds, 4% hits | AID 504451;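 active = aptamer displacement above 40%, near three times the noise of non-fluorescent compounds, on plates passing quality checks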;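 also: negative values mostly reflect intrinsic compound fluorescence rather than true enhancement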
# Aptamer quench SP – aptamer fluorescence quenching in GRK2 counter-screen; shares compounds with GRK2 aptamer HTS; Carboxyfluorescein RNA aptamer on beads, flow cytometry quenching; hits give low values; fluorescence response (% of DMSO), % at 10 µM; 2,000 tested, under 10 active; AID 504580;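 active = compounds that quench the bead-bound fluorescent RNA probe, cutting fluorescence to under half of the solvent control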;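 also: counterscreen run without GRK2 so only probe quenching by compound is measured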
# GRK2 CP2 – human GRK2 inhibition confirmation, cherry pick 2. shares compounds with GRK2 aptamer HTS. 360 tested, under 10 active. bead-bound GRK2, FAM-aptamer displacement, flow cytometry. inhibition of aptamer binding, % at 10 µM. AID 504782;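 active = inhibition of aptamer binding above 40%, about triple the noise seen with nonglowing compounds, on plates passing quality control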;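 also: negative values mostly come from compounds that fluoresce themselves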
# FAM quench SP – counter-screen for GRK2 binding hits: quenchers of fluorescent RNA aptamer; shares compounds with GRK2 aptamer HTS; carboxyfluorescein RNA aptamer beads, flow cytometry quenching; hits give low values; fluorescence response vs DMSO, % at 10 µM; 360 tested, under 10 active; AID 588494;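 active = response vs DMSO under 50%, meaning signal dropped by over half, treated as fluorescence quencher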;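 also: labelled aptamer on streptavidin beads without GRK2 as a quench counter-screen; 100% = bead fluorescence of DMSO wells and lower means quenching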
# The depositor's hits bear a star; . = not tested or not shown.
SMILES,Tn6 DDE FP,CAL PDZ FP-1,ARNT-TACC3 inh,CAL PDZ FP-2,GRK2 aptamer HTS,Tn7 DDE FP,GRK2 CP1,Aptamer quench SP,others
c1coc(CNc2c3c(nc4ccccc24)CCC3)c1,6,-2,1,3,0,-1,.,.,GRK2 CP2=2;FAM quench SP=101
Cc1cc(NC(=O)c2ccccc2C)n(-c2cccc(F)c2)n1,-2,1,-2,7,100*,-8,1,103,
COc1cc(F)ccc1-c1cc(C(=O)NCc2ccc(C(F)(F)F)cc2)[nH]n1,9,.,.,.,.,5,.,.,
COc1ccc(-n2c3nc4ccccc4nc3c3c(=N)oc(C)nc32)cc1,4,-4,23,-2,86*,-10,.,.,GRK2 CP2=-1;FAM quench SP=100
Cc1ccc(CONC(=O)c2cccc([N+](=O)[O-])c2)cc1,-1,0,-8,14,43*,1,.,.,GRK2 CP2=-11;FAM quench SP=100
CCn1cnc2cc(NCc3ccc(Br)cc3)ccc21,8,.,.,.,44*,4,1,105,
CC(Nc1nc(-c2ccc(F)cc2)cs1)c1nc2cc(Cl)c(N3CCCCC3)cc2n1CCOCCO (stereo not drawn),-3,1,-1,-3,0,-9,-1,103,
Cc1cc(C)cc(NC(=O)COC(=O)c2ccc3c(c2)OCCO3)c1,-6,0,-7,.,100*,-1,-3,102,
C[C@@H]1CN([C@@H](C)CO)C(=O)Cc2cc(N(C)C)ccc2O[C@@H]1CN(C)S(=O)(=O)c1cccs1,.,.,2,.,.,.,.,.,
CCOc1ccccc1OCCCC(=O)OCC(=O)Nc1cccc(Cl)c1,-8,-2,-8,-1,81*,-3,-1,102,
CC(NC(=O)C1CCCN(S(=O)(=O)N2CCOCC2)C1)c1ccccc1 (stereo not drawn),-3,-2,3,-2,2,8,-1,95,
CCCc1c(C(=O)N/N=C(\C)CCc2ccccc2)nnn1-c1nonc1N,4,-2,-1,4,70*,4,-3,97,
CCOc1c2c(nc3ccc(Cl)cc13)CCC2,-3,-1,-1,.,2,-8,.,.,GRK2 CP2=18;FAM quench SP=104
Cc1ccc2[nH]c3c(=O)n(CC(=O)NCCCN4CCN(c5ccc(F)cc5)CC4)ncc3c2c1,-4,-3,7,0,45*,-3,24,98,
CCn1cc(C(=O)NCC(OC)OC)c(=O)c2cc(S(=O)(=O)N3CCOCC3)ccc21,-4,-1,-3,1,45*,-2,0,98,
O=C(C[C@@H]1C[C@@H]2c3cc(NC(=O)c4cccnc4)ccc3O[C@@H]2[C@H](CO)O1)NCc1ccccc1,.,.,-4,.,.,.,.,.,
CC1Sc2ccc(S(=O)(=O)CCC(=O)NCc3ccc(Cl)cc3)cc2NC1=O (stereo not drawn),4,-2,-41,-5,48*,3,2,103,GRK2 CP2=31;FAM quench SP=98
Cc1cnnn1-c1ccc(C(=O)CCl)cc1,4,-1,2,-5,56*,4,-52,98,
COc1cc(/C=C2\C(=N)N3N=C(S(C)(=O)=O)SC3=NC2=O)ccc1OS(=O)(=O)c1ccccc1,.,.,.,.,0,.,.,.,
Cc1noc(C)c1NC(=O)N(C)C[C@@H]1Oc2ccc(NC(=O)Cn3cnnn3)cc2CC(=O)N([C@@H](C)CO)C[C@H]1C,.,.,3,.,.,.,.,.,
COc1ccc(S(=O)(=O)N(C)C[C@@H]2Oc3cc(C#CC4CC4)ccc3S(=O)(=O)N([C@H](C)CO)C[C@H]2C)cc1,.,.,0,.,.,.,.,.,
NS(=O)(=O)c1ccc(CCNC(=O)c2ccccc2-c2ccccc2)cc1,-1,-3,6,-2,82*,-7,-5,100,
Cc1csc(CNc2ncnc3ccc(-c4ccoc4)cc23)c1,-2,-4,0,-4,49*,-3,-2,100,
CCCCC[C@H](C)N1C[C@@H](COCc2ccccc2)Oc2cc(N3CCC[C@H]3C(N)=O)ccc2S1(=O)=O,2,.,.,.,.,2,.,.,
COc1ccc(NC(=O)c2ccccc2NC(=O)c2ccccc2)cc1,3,-1,-2,-8,41*,6,.,.,GRK2 CP2=-22;FAM quench SP=97
SMILES,Tn6 DDE FP,CAL PDZ FP-1,ARNT-TACC3 inh,CAL PDZ FP-2,GRK2 aptamer HTS,Tn7 DDE FP,GRK2 CP1,Aptamer quench SP,others
COCCNC(=O)c1ccc(CS(=O)(=O)c2ccccc2OC)o1,-1,2,1,-3,50*,-3,-1,95,
c1cncc(Nc2nc(-c3cccs3)cs2)c1,.,1,2,-5,3,.,.,.,
COc1ccc(-c2nn(-c3ccccc3)cc2/C=C2/SC(=S)N(CCC(=O)O)C2=O)c(C)c1,-1,.,29,-8,80*,-3,0,98,
CCn1c(Cc2ccccc2)nnc1SCC(=O)Nc1ccc(OC)cc1,4,.,-3,0,2,-1,.,.,
CN1C/C(=C/c2ccsc2)C(=O)/C(=C/c2ccsc2)C1,3,-3,.,21,63*,-3,0,96,
CC(Nc1nc(-c2cccc(Br)c2)cs1)c1nc2cc(Cl)c(N3CCCCC3)cc2n1CCOCCO (stereo not drawn),-2,1,-11,-3,3,2,3,100,
CN=c1scc(C)n1/N=C/c1ccc2c(c1)OCO2,-2,1,4,1,91*,-3,-1,101,
COc1ccc(N2C(=O)CCC(C(=O)N3CCC(C(N)=O)CC3)C2c2ccc(F)cc2)cc1 (stereo not drawn),-7,-1,-6,-1,3,2,.,.,
Cc1ccccc1-c1cc(C(=O)NCc2cccs2)nn1CC1CC(c2cccc([N+](=O)[O-])c2)=NO1 (stereo not drawn),-6,0,5,3,0,5,-1,111,
O=C(NNC(=O)C12CC3CC(CC(C3)C1)C2)c1ccncc1,-3,-1,-8,.,22,1,.,.,
Cc1ccc(CNC(=O)C2CCCN(S(=O)(=O)c3c(C)noc3/C=C/N(C)C)C2)cc1 (stereo not drawn),-5,-1,-4,2,.,-8,-2,102,

# Bioassay records from PubChem BioAssay.
